Calls of active or inactive are those of the source. No cut-off for these calls is given here.
Legend:
[1] = molecular target: T1, Polyunsaturated fatty acid lipoxygenase ALOX15 (Homo sapiens) (UniProt P16050); assay: Inhibition of 15-LOX in human PMNL assessed as reduction in 15-LOX product formation at 0.03 to 0.2 uM treated with AA and A23187 by RP-HPLC method; assay type: tissue-based; conditions: dose 0.03-0.2 µM
T1 sequence (whole entry): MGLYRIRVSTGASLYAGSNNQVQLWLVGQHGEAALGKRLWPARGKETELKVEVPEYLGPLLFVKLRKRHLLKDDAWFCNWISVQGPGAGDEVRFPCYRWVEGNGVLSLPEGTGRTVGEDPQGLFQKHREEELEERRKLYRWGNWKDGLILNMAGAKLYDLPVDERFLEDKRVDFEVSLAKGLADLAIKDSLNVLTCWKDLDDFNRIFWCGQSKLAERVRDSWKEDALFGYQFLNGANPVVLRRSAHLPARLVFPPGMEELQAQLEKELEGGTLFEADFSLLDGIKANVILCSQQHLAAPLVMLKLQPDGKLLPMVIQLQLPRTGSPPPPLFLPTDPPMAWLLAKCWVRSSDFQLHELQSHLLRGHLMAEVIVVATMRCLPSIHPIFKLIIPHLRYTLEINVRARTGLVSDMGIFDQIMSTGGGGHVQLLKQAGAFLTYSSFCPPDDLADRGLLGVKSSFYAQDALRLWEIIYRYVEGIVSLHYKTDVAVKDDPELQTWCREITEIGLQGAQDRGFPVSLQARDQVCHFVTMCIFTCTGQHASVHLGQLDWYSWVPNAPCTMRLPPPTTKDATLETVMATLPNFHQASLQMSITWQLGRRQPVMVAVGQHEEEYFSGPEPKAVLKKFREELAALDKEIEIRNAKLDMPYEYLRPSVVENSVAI

[2] = tested on: Mus musculus; assay: Antiinflammatory activity in zymosan-induced CD-1 mouse peritonitis model assessed as reduction in 5-LOX product level at 10 mg/kg, po preincubated with compound for 60 mins followed by zymosan addition and measured after 30 mins; assay type: functional, organism-based; conditions: time 90.0 min
How it was run: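 Oral dosing at 10 mg/kg in zymosan peritonitis; mice killed 30 min after zymosan. Peritoneal exudate lipid mediators and fatty acids profiled by UPLC-MS/MS, with LTC4 measured by ELISA; results expressed as fold change versus vehicle.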

[3] = Antioxidant activity assessed as DPPH radical scavenging activity at 0.1 to 10 uM incubated for 30 mins by microplate reader based assay; assay type: functional; conditions: dose 0.1-10 µM
How it was run: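 Compound incubated with DPPH (50 mM, as printed) in ethanol for 30 min, then absorbance read at 520 nm. Ascorbic acid at 25 μM used as positive control; n = 4 independent experiments.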

[4] = molecular target: T2, Polyunsaturated fatty acid lipoxygenase ALOX12 (Homo sapiens) (UniProt P18054); assay: Inhibition of 12-LOX in human PMNL assessed as reduction in 12-LOX product formation at 10 uM treated with AA and A23187 by RP-HPLC method; assay type: tissue-based
T2 sequence (whole entry): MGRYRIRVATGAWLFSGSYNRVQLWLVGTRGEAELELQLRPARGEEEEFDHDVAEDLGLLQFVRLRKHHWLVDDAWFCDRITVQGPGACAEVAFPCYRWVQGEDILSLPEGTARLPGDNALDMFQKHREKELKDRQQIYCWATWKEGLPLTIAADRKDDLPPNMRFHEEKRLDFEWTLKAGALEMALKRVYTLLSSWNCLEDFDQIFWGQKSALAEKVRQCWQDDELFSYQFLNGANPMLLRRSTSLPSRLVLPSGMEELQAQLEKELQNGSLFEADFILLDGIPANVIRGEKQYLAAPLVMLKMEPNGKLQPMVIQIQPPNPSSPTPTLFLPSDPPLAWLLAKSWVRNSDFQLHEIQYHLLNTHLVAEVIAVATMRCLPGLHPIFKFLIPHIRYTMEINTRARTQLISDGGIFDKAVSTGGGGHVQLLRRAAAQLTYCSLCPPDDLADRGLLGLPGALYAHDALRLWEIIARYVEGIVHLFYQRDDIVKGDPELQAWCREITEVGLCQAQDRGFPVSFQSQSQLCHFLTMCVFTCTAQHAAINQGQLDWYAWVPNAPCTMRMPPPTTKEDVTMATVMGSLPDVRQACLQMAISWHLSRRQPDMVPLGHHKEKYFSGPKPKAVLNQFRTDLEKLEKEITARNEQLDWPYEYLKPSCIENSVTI

[5] = tested on: Mus musculus; assay: Antiinflammatory activity BALB/c mouse assessed as inhibition of carbachol-induced bronchial reactivity at 10 mg/kg, po administered on day 0 and 7 and measured upto 21 days; assay type: functional, organism-based; conditions: time day <=21
[6] = tested on: Mus musculus; assay: Antiinflammatory activity against ovalbumin-induced airway hyperreactivity in BALB/c mouse assessed as reduction in LTB4 and isomers level in lung tissue at 10 mg/kg, po pretreated with compound for 60 mins prior to ovalbumin stimulation on day 0 and 7 and […] by UPLC-MS/MS analysis; assay type: functional, organism-based
How it was run: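 Mice gavaged with 10 mg/kg 60 min before ovalbumin sensitization on days 0 and 7. Lung tissue taken on […] and LTB4 plus its isomers quantified as pg/mg lung tissue; n = 5 mice; two-tailed unpaired t-test of log data.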

[7] = Drug metabolism in human liver-on-chip assessed as compound conjugation with sulfate incubated for 48 hrs by UPLC-MS/MS analysis; assay type: ADME, tissue-based
How it was run: (§1)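 Liver-on-chip built from differentiated HepaRG cells (hepatocyte-like and biliary-like) with a HUVEC endothelial layer. Loaded with compound at 1 μM and incubated 48 h; compound and metabolites quantified from extracted chromatograms; n = 3 independent experiments.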

[8] = tested on: Keratinocyte; assay: Antiinflammatory activity in cytokine cocktail-induced reconstructed human epidermis model assessed as reduction in IL-8 level at 5 to 25 uM after 4 days by ELISA; assay type: functional, cell-based; conditions: dose 5-25 µM, time 4.0 day
How it was run: (§2)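 Reconstructed human epidermis exposed to compound and stressed with a cytokine cocktail for 4 days. Readouts: IL-8 in growth medium, H&E morphology, transepidermal water loss, stratum corneum permeability to Lucifer yellow with DAPI nuclear stain, and surface pH. n = 2–3 independent experiments.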

[9] = tested on: Mus musculus; assay: Antiinflammatory activity in zymosan-induced CD-1 mouse peritonitis model assessed as reduction in LTC4 level at 3 mg/kg, po preincubated with compound for 60 mins followed by zymosan addition and measured after 30 mins by ELISA; assay type: functional, organism-based; conditions: time 90.0 min
How it was run: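 Oral dosing at 3 mg/kg in zymosan-induced peritonitis; mice killed 30 min after zymosan; LTC4 in peritoneal exudate measured by ELISA; two-tailed unpaired t-test of log data.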

[10] = tested on: Keratinocyte; assay: Antiinflammatory activity in cytokine cocktail-induced reconstructed human epidermis model assessed as improved skin barrier functions at 5 to 25 uM after 4 days; assay type: functional, cell-based; conditions: dose 5-25 µM, time 4.0 day; how it was run: as §2
[11] = Drug metabolism in human liver-on-chip assessed as compound oxidization at 12a' or 13' of omega-carboxylic acid incubated for 48 hrs by UPLC-MS/MS anlaysis; assay type: ADME, tissue-based; how it was run: as §1
[12] = molecular target: T1, Polyunsaturated fatty acid lipoxygenase ALOX15 (Homo sapiens); assay: Inhibition of 15-LOX in human PMNL assessed as reduction in 15-LOX product formation at 10 uM treated with AA and A23187 by RP-HPLC method; assay type: tissue-based

inhibition [1]: inactive
inhibition [4]: inactive
Drug metabolism [7]: Metabolite_Detected
Drug metabolism [11]: Metabolite_Detected
inhibition [12]: inactive
SMILES: C/C(=C\CC/C(C)=C/CC[C@]1(C)CCc2c(C)c(O)c(C)c(C)c2O1)CCC=C(CO)CO
Activity [2]: Active
Activity [3]: inactive
Activity [5]: Active
Activity [6]: Active
Activity [8]: Active
Activity [9]: Active
Activity [10]: Active

From ChEMBL document CHEMBL4834471 (J Med Chem, 2021)
